The values below come from PubChem BioAssay AID602194 (The Scripps Research Institute Molecular Screening Center, 2012).

Among all 2,400 compounds or so, about 140 (5.8%) were called active. A selection follows. Values without a mark were called inactive.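 The calls were made as follows: active = mean activation across replicates exceeds the hit threshold derived in the earlier primary screen (cut at about 18% in these data); inactive = the rest.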

Sequence of Mu-type opioid receptor (Homo sapiens) + Delta-type opioid receptor (Homo sapiens) (P35372 whole entry, looked up): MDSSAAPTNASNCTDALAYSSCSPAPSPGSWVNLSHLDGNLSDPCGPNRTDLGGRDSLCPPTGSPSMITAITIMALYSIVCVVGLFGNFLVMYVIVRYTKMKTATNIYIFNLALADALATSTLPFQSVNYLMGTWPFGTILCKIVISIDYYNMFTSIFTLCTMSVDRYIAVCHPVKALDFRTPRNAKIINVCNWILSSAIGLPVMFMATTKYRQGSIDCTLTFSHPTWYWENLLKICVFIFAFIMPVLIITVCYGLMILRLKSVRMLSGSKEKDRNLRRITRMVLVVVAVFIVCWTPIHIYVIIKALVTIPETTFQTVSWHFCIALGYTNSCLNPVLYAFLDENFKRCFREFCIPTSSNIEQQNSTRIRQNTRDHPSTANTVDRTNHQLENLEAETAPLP
Sequence of Mu-type opioid receptor (Homo sapiens) + Delta-type opioid receptor (Homo sapiens) (P41143 whole entry, looked up): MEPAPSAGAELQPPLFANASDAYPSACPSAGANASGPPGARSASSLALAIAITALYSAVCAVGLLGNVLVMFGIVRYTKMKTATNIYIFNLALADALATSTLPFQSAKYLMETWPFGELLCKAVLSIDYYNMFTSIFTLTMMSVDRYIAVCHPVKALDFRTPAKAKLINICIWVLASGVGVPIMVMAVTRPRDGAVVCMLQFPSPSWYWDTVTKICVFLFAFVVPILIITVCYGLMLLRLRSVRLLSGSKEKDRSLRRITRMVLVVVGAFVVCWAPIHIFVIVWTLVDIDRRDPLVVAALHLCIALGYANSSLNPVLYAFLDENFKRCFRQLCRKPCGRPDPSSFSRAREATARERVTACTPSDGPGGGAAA

This assay addresses Mu-type opioid receptor (Homo sapiens) + Delta-type opioid receptor (Homo sapiens) (UniProt P35372+P41143). Kind of assay: OPRM1-OPRD1 heterodimer beta-arrestin recruitment activators – cell-based, luminescence, counter-screen for MC4R biased agonist project (AID 602194). The note with it: U2OS PathHunter beta-arrestin, beta-gal luminescence; at 9.2 µM; stronger effect = higher value; percent of deltorphin B response, DMSO zero. The method, boiled down: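 Repeats: triplicate; Test system: U2OS Mu-Delta cell line; Benchmarks: Deltorphin B 0.9 µM final as 100%, DMSO only as 0%; Measured by: beta-gal complementation luminescence; Schedule: 3 h compound exposure at 37 °C, 1 h room-temperature readout; Dosing: single dose, 9.2 µM final nominal compound concentration.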
Background: Activated receptors often draw arrestin, which recruitment assays turn into a signal.
On to `COc1ccc(Cn2c(C)c(C)c(C#N)c2NC(=O)Nc2ccc(F)cc2)cc1`, for which the activation was 7.17%.
As to `CN(C)CCCN(C(=O)c1ccc(S(=O)(=O)N2CCCCCC2)cc1)c1nc2ccc(Br)cc2s1`, the activation is 16.5%.
For `O=C(OC12CC3CC(CC(C3)C1)C2)c1ccc(NCc2cc(O)ccc2O)cc1` the value was 7.74%.
For `CC(C)Oc1c(Br)cc(Br)cc1/C=N/NC(N)=S` the value was 9.18%; for `Cc1ccc(Sc2ccc(NC(=O)c3ccc(F)cc3)cc2C#N)cc1`, 4.2%.
For `O=C(OCc1cn(-c2ccc(Cl)c(Cl)c2)nn1)c1ccccc1Cl` the value was 3.56%; for `O=C(CCCN1C(=O)/C(=C\c2ccco2)SC1=S)Nc1cccc2ccccc12`, 4.3%.
With `CC(=O)Nc1ccc(-c2csc(NC(=O)Nc3ccccc3)n2)cc1`, the activation was 4.45%.
Turning to `Cc1cc(C)cc(C(=O)OCC(=O)NCCNC(=O)COC(=O)c2cc(C)cc(C)c2)c1`, the activation was 3.35%.
As for `CCN(CC)S(=O)(=O)c1ccc(C)c(NC(=O)COc2ccc(Br)cc2Cl)c1`, the figure is 6.67%.
For the compound `COc1cccc(CNCCc2c[nH]c3ccccc23)c1OCc1ccccc1F`, the activation was 39.6% (active).
On to `Cc1ccc(-n2nc3cc(Cl)c(NC(=O)c4ccco4)cc3n2)cc1`, for which the activation is 0.83%.
As for `Cc1ccc([C@H]2C[C@H](O)[C@@H](n3cc(COC(=O)c4ccccc4)nn3)CN2C(=O)C2CCCCC2)cc1`, the figure is 5.71%; as for `Cc1cccc(NC(=O)Nc2cccc(Oc3c(F)c(F)c(F)c(F)c3F)c2)c1`, 6.53%.
As for `COc1ccc(Nc2ncnc3sc(-c4ccccc4)cc23)c(OC)c1`, the figure is 3.93%.
For `CSc1ccc(/C=N\NC(=O)COc2ccc(Cl)cc2Br)cc1`, the activation is 5.52%.
As for `COc1cccc2sc(N(CCCN(C)C)C(=O)C(c3ccccc3)c3ccccc3)nc12`, the figure is 9.67%.
For `O=C(/C=C/c1c(Cl)cccc1Cl)NCc1ccccc1` the value was 5.53%; for `CCc1ccc2c(c1)cc(CN(C(=S)Nc1ccccc1Cl)C1CC1)c1nnnn12`, 2.95%.
As for `COc1cccc(CNC(=O)c2nnn(CC(=O)Nc3cc(Cl)ccc3C)c2N)c1`, the figure is 11.8%; as for `COc1ccc(C(N)c2csc(NC(=O)Nc3cccc(C(F)(F)F)c3)n2)cc1` (stereo not drawn), 13.5%; as for `Clc1ccc(Nc2ncnc3c2nnn3Cc2ccccc2)cc1`, 5.74%.
For the compound `COc1cc(/C=C2\Oc3ccc(C#Cc4ccc(O)cc4)cc3C2=O)cc(OC)c1`, the activation is 11.3%.
In the case of `Cc1ccc(CCC(=O)Nc2ncc(Cc3cc(Cl)ccc3Cl)s2)o1`, the activation was 10.6%.
`COC(=O)c1sccc1NC(=O)CCC1CCCC1`: the activation is 6.23%.
Consider `Cc1ccc(C(=O)Nc2ccc(NC(=O)c3cccs3)cc2)c(C)c1`, for which the activation was 6.51%.
For `Cc1ccc(Nc2nnc(SCc3ccccc3)s2)cc1` the value was 8.17%.
As for `Cc1cccc(C)c1OC(=O)CSc1nnc(-c2ccccc2)o1`, the figure is 3.88%; as for `CCOC(=O)c1c(-c2ccccc2)oc2cc(Br)c(O)c(C=O)c12`, 3.34%; as for `CN(C)CCNC(=O)c1cccc(-c2cnc3c(NC=O)cc(-c4cccc(C(F)(F)F)c4)cn23)c1`, 7.61%.
Regarding `O=C(NCCc1c[nH]c2ccc(Cl)cc12)c1ccc([N+](=O)[O-])cc1`, the activation was 15.2%.
On to `Cc1ccc(-n2cc3ccc([N+](=O)[O-])cc3n2)cc1`, for which the activation is 7.27%.
For `CCCOc1ccc(C(=O)C(CCC(CNCC)C(=O)c2ccc(OCCC)cc2)CNCC)cc1` (stereo not drawn) the value was 17.3%; for `COc1ccc2nc(NC(=O)c3ccc(Br)s3)sc2c1`, 8.88%.
In the case of `N#CC(=C1SC=CS1)c1nc(-c2ccccc2)cs1`, the activation is 3.11%.
`CC(=O)Nc1cc(-c2ccccc2N(C)C)cn2c(-c3ccc(F)c(Cl)c3)cnc12`: the activation was 4.79%.
For the compound `CCCCCCCCCCOC(=O)Cn1c(COc2ccc(C)cc2)[n+](C)c2ccccc21`, the activation is 22.4% (active).
As for `COc1ccc(OCC(=O)Nc2ccc(N3CCC(C)CC3)cc2)cc1`, the figure is 2.59%; as for `COc1ccc(C)c(Cn2c(-c3nonc3N)nc3ccccc32)c1`, 5.04%.
As for `CCn1c(SCC(=O)Nc2cccc(F)c2)nnc1-c1cc2cc(Br)ccc2o1`, the figure is 6.83%; as for `COc1ccc(C(=O)c2oc3ccc(Br)cc3c2NC(C)=O)cc1`, 1.7%.
For `Cc1ccc2nc(-c3ccncc3)cc(C(=O)Nc3ccc(OC(F)F)cc3)c2c1` the value was 8.13%.
Regarding `CC(=O)c1sc(NC(=O)CCCOc2ccccc2C)nc1C`, the activation is 7.21%.
For the compound `Cc1ccc(Nc2nnc(SCC(=O)c3cc4ccccc4o3)s2)cc1C`, the activation is 4.48%.
For `O=C(CCCCCn1c(=S)[nH]c2cc3c(cc2c1=O)OCO3)N1CCN(c2ccc(F)cc2)CC1` the value was 3.68%; for `O=C(CCCCCN1C(=O)c2cccc3cccc(c23)C1=O)NCc1ccco1`, 9.12%.
`COc1cccc(NC(=S)NC(=O)c2c(Cl)c(C)nn2C)c1`: the activation is 3.17%.
Consider `O=C(N/N=C/c1ccc(OC(=O)c2ccccc2Cl)cc1)c1ccc(O)cc1`, for which the activation is 6.45%.
As for `O=C(c1cc(-c2cccc(O)c2)on1)N1CCc2ccccc2C1`, the figure is 11.4%.
For `O=C(CCCN1C(=O)/C(=C/c2cccs2)SC1=S)Nc1ccc(O)cc1`, the activation is 1.75%.
In the case of `COc1ccccc1-c1cc(NC(C)=O)c2ncc(-c3ccc(F)cc3)n2c1`, the activation is 4.19%.
For `CCN(CC)c1ccc(C(=O)N/N=C/c2ccc(N3CCOCC3)cc2)cc1` the value was 13.2%; for `Clc1ccccc1Nc1nc(NCc2cccs2)nc2ccsc12`, 5.36%.
As for `Cc1ccccc1NC(=O)c1ccc(COc2ccc3c(C)cc(=O)oc3c2)cc1`, the figure is 12.7%.
On to `CCOC(=O)c1[nH]c2c(c1-c1ccccc1)C(=O)CC(c1ccc(Cl)cc1)C2` (stereo not drawn), for which the activation is 6.76%.
For `CN(C)C(=O)c1cccc(-c2cnc3c(NC=O)cc(-c4ccc(F)cc4)cn23)c1` the value was 1.45%.
As for `S=C(NCCCc1cnc[nH]1)NCCCN(Cc1ccc(Cl)c(Cl)c1)c1ccc(Br)cn1`, the figure is 5.39%.
Turning to `CCOC(=O)c1c(-c2ccc(C)cc2C)csc1NC(=O)CSc1nnnn1C`, the activation was 7.04%.
